Measurements: ChEMBL document CHEMBL4316619 (Bioorg Med Chem Lett, 2019)
Activity calls are given as the source filed them. No cut-off for these calls is given here.

Key:
[1] = Drug level in C57BL/6 mouse plasma at 30 mg/kg, ip measured at 48 hrs; format: ADME, organism-based
Method in brief: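 Male C57BL/6 mice, single intraperitoneal 30 mg/kg dose, N=3. Plasma, liver and lung concentrations followed over time to give concentration-time profiles, from which Tmax, Cmax, terminal t1/2, AUClast and AUCINF were derived.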

[2] = tested on: Influenza B virus; experiment: Antiviral activity against Influenza B virus (B/Brisbane/60/2008) infected in MDCK cells assessed as reduction in virus-induced cytopathic effect measured on day 5 by Celltiter-Glo luminescence assay; format: functional, organism-based
[3] = Drug level in C57BL/6 mouse liver at 30 mg/kg, ip measured at 8 hrs; format: ADME, organism-based; details: in vivo
Method in brief: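 Male C57BL/6 mice received a single intraperitoneal dose of 30 mg/kg (N=3). Compound concentrations were followed over time in plasma, liver and lung. Tmax, Cmax, terminal t1/2, AUClast and AUCINF were derived from the mean concentration-time profiles.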

Q: What does the source list for `COc1cc(-c2ccnc3c2c(C)nn3-c2ccc(C(F)(F)F)cc2)ccc1O`?
A: concentration at 48 h [1]: 3 nM; Activity [2]: inactive; Drug uptake [3]: 5058 nmol/kg
